# Assay outcomes from PubChem BioAssay.
# pPAFAH FP inh: inhibitors of human plasma PAF acetylhydrolase (pPAFAH); 1.5% of 330,000 active; inhibition, % at 3.39 µM; Q13093; recombinant pPAFAH, FP-rhodamine probe fluorescence polarization;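 active means inhibition above the mean inhibition across the screen plus 3 SD, cut at about 25% in these data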;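 further: inhibitors block binding of the rhodamine activity-based probe so polarization drops; 0% = enzyme with DMSO and 100% = wells lacking pPAFAH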
# Target sequence (Q13093 whole entry, looked up): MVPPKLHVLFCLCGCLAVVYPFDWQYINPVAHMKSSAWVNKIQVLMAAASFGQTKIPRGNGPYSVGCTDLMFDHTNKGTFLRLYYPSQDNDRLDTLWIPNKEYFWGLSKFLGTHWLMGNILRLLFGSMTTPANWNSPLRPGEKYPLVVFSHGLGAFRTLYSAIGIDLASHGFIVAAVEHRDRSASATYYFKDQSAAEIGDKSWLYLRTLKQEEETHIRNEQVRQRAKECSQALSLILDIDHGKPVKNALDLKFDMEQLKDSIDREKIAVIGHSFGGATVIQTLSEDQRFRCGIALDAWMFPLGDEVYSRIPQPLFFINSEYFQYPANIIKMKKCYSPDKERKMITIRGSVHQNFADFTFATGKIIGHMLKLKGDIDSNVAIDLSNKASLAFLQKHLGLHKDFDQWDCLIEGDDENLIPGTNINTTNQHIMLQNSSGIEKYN
# SIAE primary: inhibitors of human sialic acid acetylesterase SIAE | Q9HAT2 | SIAE FP-Rh probe binding, fluorescence polarization | inhibition, % at 9.66 µM | 0.69% of 370,000 active | AID 1053197;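 active means inhibition above a cutoff: mean of compounds within the control limits plus 3 SD of those, cut at about 17% in these data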;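 further: 0% = plate median of compound wells and 100% = probe without SIAE protein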
# ABHD4 inh: inhibits mouse alpha/beta hydrolase domain 4; purified mABHD4, FP-Rh probe fluorescence polarization; inhibition, % at 8.92 µM; 0.54% of 370,000 active;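 active means inhibition exceeding the mean over every tested compound plus 3 SD, cut at about 30% in these data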;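 further: 0% = plate median of compound wells and 100% = S159A mutant with DMSO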
#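 Material: mouse ABHD4 enzyme, wild type; Benchmarks: S159A mutant high control, sample median low control; Buffer or medium: HEPES pH 7.0, NaCl, Pluronic buffer; Signal: fluorescence polarization; Read-out: percent inhibition of probe binding, normalized to plate controls; Timing: pre-incubation 45 min, probe exposure 60 min, at 25 °C; Dosing: 8.92 µM, single dose.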
# TCR CD3 inh: inhibitors of human TCR-CD3 interaction | TAMRA-labeled TCR probe fluorescence, biochemical | inhibition, % at 9.4 µM | 0.37% of 360,000 active | AID 651800; in the data active means inhibition above about 19%;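 further: recombinant mutant TCR 2C K166C tagged with TAMRA read by polarization; 0% = receptor in buffer alone and 100% = receptor with positive control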
# HTRA1 inh: HTRA1 (human) protease inhibition | Q92743 | recombinant HTRA1, FP-rhodamine activity-based probe, fluorescence polarization | inhibition, % at 5.96 µM | 0.5% of 340,000 active | AID 504803; in the data active means inhibition above about 36%;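 further: 0% = enzyme with DMSO and 100% = wells lacking enzyme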
# SIAE confirm: human SIAE inhibition, confirmation. SIAE FP-Rh activity-based probe, fluorescence polarization. 13% of 2,300 active. shares compounds with SIAE primary. inhibition, % at 9.66 µM;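 active means mean inhibition of the replicates above the hit cutoff set in the primary screen, cut at about 17% in these data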;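 further: 0% = SIAE with DMSO and probe and 100% = probe without SIAE; inhibitors lower polarization as more probe stays unbound to SIAE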
# Active calls of the source: *; x = no result given. An excerpt weighted towards active compounds, which were near 2.3% of everything screened.
SMILES,pPAFAH FP inh,SIAE primary,ABHD4 inh,TCR CD3 inh,HTRA1 inh,SIAE confirm
COc1ccccc1OCC(=O)Nc1ccc(C(N)=O)cc1,0.2,18.1*,2.7,1.1,1.0,-2.1
O=C1N=c2ccccc2=C1c1sc(=S)n(NC(=O)c2cccc(O)c2)c1O,x,29.0*,25.5,1.8,-0.2,32.6*
CCOC(=O)C1=C(c2ccccc2)NC(=O)NC1c1cc(Cl)c(O)c(OC)c1 (stereo not drawn),4.5,5.4,-6.3,4.6,8.4,x
C=CCN1C(=O)[C@H](CC(=O)N2CCC(c3ccccc3)CC2)[C@@]2(C(=O)OCC)CCCC=C12,x,-2.2,-4.2,x,x,x
CCOC(=O)Cc1csc(NS(=O)(=O)c2ccc(F)cc2)n1,1.4,19.2*,3.9,0.1,5.3,-0.8
CC(C(=O)N(C)C1CCS(=O)(=O)C1)N1C(=O)/C(=C/c2ccco2)SC1=S (stereo not drawn),22.4,3.8,12.6,1.0,3.1,x
CCC(=O)c1ccc(Oc2nc3c(c(=O)n(C)c(=O)n3C)n2CC)cc1,2.5,3.4,5.8,11.7,-13.2,x
Cc1ccc(-n2c([S-])c(C(=O)Nc3ccc(OC(F)F)cc3)[n+]3ccc(C(=O)NCCO)cc23)cc1C,-0.2,17.5*,-5.0,-3.5,-16.4,-7.1
CN(c1cccnc1)c1ccc(NC(=O)CCc2c[nH]c3ccccc23)cc1Br,x,31.8*,22.5,-6.5,x,45.1*
Cc1cccc(C)c1NC(=S)N(CCN1CCCCCC1)Cc1ccco1,4.8,17.9*,1.1,2.3,-0.1,4.7
CCOc1ccc(S(=O)(=O)Nc2ccc(C(=O)N3CC(C)OC(C)C3)cc2)cc1 (stereo not drawn),5.0,1.0,1.1,-0.1,-1.3,x
COc1ccc(NC(=O)Cc2ccsc2)c(OC)c1,6.7,18.0*,5.8,0.0,5.4,-1.5
Cc1[nH]c2ccccc2c1C(=O)C(=O)NCC1CCCO1 (stereo not drawn),1.2,-0.4,2.1,2.9,2.2,x
Cc1ccc(/C=N/Nc2ccnc3cc(Cl)ccc23)c(C)c1,19.1,44.4*,12.5,6.2,-11.0,58.7*
Cc1ccc(C(=O)C(OC(=O)CCC(=O)Nc2cccc(C)c2)c2ccccc2)cc1 (stereo not drawn),2.5,20.8*,8.4,10.6,-7.2,-0.9
CC(C)CN1C(=O)C(=O)N(CC(=O)N(C)CC(=O)Nc2ccc(F)cc2)C1=O,8.4,19.9*,-0.5,-1.3,-1.2,3.2
N#Cc1ccc(/C=C2\CC3(OC(=O)c4ccco4)CCCN2C3)cc1 (stereo not drawn),x,-1.4,1.7,x,x,x
CCOC(=O)C1CCN(C(=O)C(C)(C)NC(=O)Nc2ccc(Cl)cc2Cl)CC1,x,4.0,-5.6,x,x,x
CC(C)/C=N/Nc1nc(-c2ccc(Br)cc2)cs1,15.4,17.9*,12.8,8.3,-3.8,1.6
C[C@@H]1COc2cc(Br)ccc2S(=O)(=O)N1Cc1cn(Cc2ccc(F)cc2)nn1,x,2.2,2.0,x,x,x
Cc1occc1-c1nnc(SCC(=O)N2CCN(c3ncccn3)CC2)n1-c1ccccc1,x,-0.5,0.6,x,x,x
S=C(Nc1ccc2nsnc2c1)NC1CCCCC1,8.4,18.6*,-5.0,-0.8,1.2,2.4
O=C(NCCCN1CCCC1=O)c1ccc(NS(=O)(=O)c2ccc(F)cc2)cc1,-0.3,-0.1,-3.4,-6.3,-3.0,x
COc1ccc(Nc2cc(C)c3cc([N+](=O)[O-])ccc3n2)cc1,8.4,24.4*,26.3,-5.3,5.4,1.9
CCOc1cc(-c2nc(-c3ccccc3)c(-c3cc([N+](=O)[O-])ccc3C)[nH]2)ccc1O,11.7,24.4*,13.4,-7.4,9.7,6.5
SMILES,pPAFAH FP inh,SIAE primary,ABHD4 inh,TCR CD3 inh,HTRA1 inh,SIAE confirm
CCCCCCCCN1C(=O)[C@@H](CC(=O)NCCCN2CCCC2=O)C[C@@]2(C(=O)OC)C1=C[C@H](C(C)C)O[C@@H]2C1CC1,x,-0.8,-4.3,x,x,x
CS(=O)(=O)c1nc(-c2ccc(Br)cc2)cs1,x,4.8,-5.5,x,x,x
CCOC(=O)C(O)(C1C(=O)CC(C)(C)CC1=O)C(F)(F)F (stereo not drawn),1.5,33.1*,-0.6,-3.4,2.8,18.7*
CCOC(=O)N1CCN(C(=O)c2cccc(S(=O)(=O)Nc3ccc(F)cc3)c2)CC1,x,2.9,-18.3,-10.9,-3.7,x
CN(Cc1ccccc1)C(=O)OCc1cn(Cc2ccc(F)cc2F)nn1,x,7.9,2.4,x,x,x
COc1ccc(/C=N/NC(=O)c2ccncc2)cc1[N+](=O)[O-],-3.3,-6.2,2.9,-1.5,1.6,x
COc1ccccc1NC(=O)NN1CCCCC1,4.7,4.6,1.5,-4.1,10.4,x
C[C@H](c1ccccc1)N1C[C@@H](COCc2ccccc2)Oc2cc(N3CC[C@@H](N(C)C)C3)ccc2S1(=O)=O,x,18.1*,7.2,7.7,x,11.2
O=C(CSc1nnc(-c2ccccc2)n1-c1ccccc1)Nc1ccccc1-c1ccccc1,x,2.1,-4.1,x,x,x
CCN(Cc1ccccc1)C(=O)C1CCN(CC2CC=CCC2)CC1 (stereo not drawn),0.5,21.6*,3.7,-5.9,8.8,0.8
CC(O)CC(=O)OC[C@]12CC[C@H]3[C@@](C)(CC[C@H]4C(C)(C)CCC[C@]34C)[C@@H]1CC(C1=CC(=O)OC1O)O2 (stereo partly drawn),x,-12.7,-9.2,-1.8,x,x
N#CCC[C@H]1CC[C@]2(CCCN(C(=O)C3CCCC3)C2)O1,x,-0.6,-6.2,x,x,x
O=C(NC(Cc1ccccc1)C(=O)O)/C(=C/c1ccc(Cl)cc1)NC(=O)c1ccccc1 (stereo not drawn),0.3,17.2*,-5.4,2.9,-4.9,1.4
Cc1ccc(-n2c(SCC(=O)Nc3ccc(S(=O)(=O)Nc4cc(C)nc(C)n4)cc3)nnc2-c2ccncc2)cc1,x,-9.5,-5.2,x,x,x
Nc1cccc(N2C(=O)c3cccc4c(N)ccc(c34)C2=O)c1,9.3,5.4,19.2,13.8,14.7,x
O=C(CCc1c[nH]c2ccccc12)NCCc1ccc2c(c1)OCCO2,2.0,17.2*,-0.4,-2.2,-1.0,-1.8
CC1(c2ccccc2)CC(=O)N(c2ccc(NC(=O)c3ccccn3)cc2Cl)C1=O (stereo not drawn),x,-5.3,-4.7,x,x,x
C[C@H](CO)N1C[C@H](C)[C@H](CN(C)C(=O)NC2CCCCC2)OCc2cnnn2CCCC1=O,x,4.4,-5.2,-13.0,x,x
Cc1cc(N2CCN(CC(C)(C)O)C[C@@H]2C)ccc1N1CCN(Cc2ccccc2)[C@H](C)C1,x,2.4,9.0,9.9,x,x
Cc1cccc(-c2nnc(SCC(=O)Nc3ccc(-c4nc5ccc(C)cc5s4)cc3)n2Cc2ccco2)c1,x,-21.1,-22.1,x,x,x
O=C(CNc1ccccc1)N/N=C/c1c(O)ccc2ccccc12,16.4,5.3,0.0,-5.6,20.9,x
Cc1cc(C)c2c(=O)cc(C(F)F)oc2c1,-7.8,0.2,-2.6,-4.7,1.4,x
CCCCOCCCNc1ncnc2c1[nH]c1ccccc12,12.1,17.6*,1.9,-6.4,-3.0,4.1
Cc1ccccc1/C=N/Nc1ccnc2cc(Cl)ccc12,4.0,25.7*,18.6,-0.8,4.5,30.5*
CCC(=O)N1Cc2cc(C(=O)Nc3nccs3)nc(-c3cccc(-c4ccccc4OC)c3)c2[C@H]1CCO,x,-16.6,-6.3,3.3,x,x
